Hits are enriched below; roughly 3.5% of the tested compounds scored in any of these assays.
RGS4 pot: potentiators or activators of RGS4. B-score at 10 µM. AID 463111. 310,000 tested, 0.92% active. HEK293 M3R/inducible RGS4, carbachol calcium flux Fluo4; hits give low values;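 active = B-score of the integrated calcium signal more than 4 SD below the library mean, with starting fluorescence not abnormally high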;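 note: negative B-score means reduced calcium response which marks RGS4 activation or potentiation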
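test system = HEK293 cells with stable M3R and inducible RGS4 | schedule = recording 10 s baseline at 1 Hz, 100 s post-agonist | technique = Fluo4-AM (2 µM) calcium-flux fluorescence, kinetic read | measure = Agonist-evoked peak-minus-minimum fluorescence over baseline, integrated ratio, B score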
MrgX1 PAM: human MrgX1 positive allosteric modulation, primary screen; Q96LB2; MrgX1-HEK293, Fluo-4 calcium flux, FDSS; hits give high values; B-score at 10 µM; 310,000 tested, 0.63% active;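 active = plate-corrected calcium response at least 3 library SD above typical, normal starting fluorescence, not activating the receptor alone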;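 note: compound read alongside a low EC10 to EC30 dose of BAM8-22 agonist; peak minus trough fluorescence over baseline measured at the second addition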
Target sequence (Q96LB2 whole entry, looked up): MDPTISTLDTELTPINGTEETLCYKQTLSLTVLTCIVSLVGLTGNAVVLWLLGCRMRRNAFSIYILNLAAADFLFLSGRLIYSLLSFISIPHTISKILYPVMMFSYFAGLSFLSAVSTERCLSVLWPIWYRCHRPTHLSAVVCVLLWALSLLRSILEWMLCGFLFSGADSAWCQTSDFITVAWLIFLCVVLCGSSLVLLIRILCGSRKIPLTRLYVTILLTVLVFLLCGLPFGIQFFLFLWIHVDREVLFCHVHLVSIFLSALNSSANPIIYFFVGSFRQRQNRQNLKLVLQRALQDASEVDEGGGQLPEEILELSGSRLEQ
MrgX1 agonist: activates human MrgX1 receptor signaling; Q96LB2; MrgX1-HEK293 cells, Fluo-4 calcium fluorescence, agonist mode; hits give high values; 310,000 tested, 0.44% active; B-score at 10 µM;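 active = calcium response B-score plate-corrected fluorescence ratio at least 3 library SD, with starting fluorescence B-score inside 5 SD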
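Material – MrgX1-expressing HEK293 cells · Input – 15,000 cells seeded per well · Dosing – compound as first of three additions · Times – overnight seeding, then 1 h dark dye loading · Measured by – kinetic Fluo-4 NW fluorescence of intracellular calcium · Read-out – B-scored fluorescence response ratio · Benchmarks – positive and negative control wells on each plate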
MrgX1 antag: antagonists of human MrgX1 receptor; MRGX1-HEK293 calcium flux, Fluo-4, BAM8-22 antagonism; hits give low values; B-score at 10 µM; 310,000 tested, 1.3% active;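 active = calcium-response B-score plate-corrected more than 3 library SD below zero, starting fluorescence within 5 deviations, no agonist response on first addition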;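 note: peak minus trough fluorescence over baseline after final BAM8-22 challenge near maximal dose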
RGS4 inh: human RGS4 inhibition | P49798 | HEK293 M3R/RGS4 inducible, Fluo-4 calcium flux; hits give high values; triggered by carbachol at its EC20 | B-score at 10 µM | AID 463165 | 310,000 tested, 0.45% active;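 active = B-score, a plate-corrected calcium signal, over three deviations above library mean, with baseline fluorescence within five deviations of library mean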;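 note: RGS4 expression induced by doxycycline in cells with stable M3 receptor; B-score is computed from the integrated fluorescence ratio over baseline after carbachol; higher B-score means a larger calcium signal and so more RGS4 inhibition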
Target sequence (P49798 whole entry, looked up): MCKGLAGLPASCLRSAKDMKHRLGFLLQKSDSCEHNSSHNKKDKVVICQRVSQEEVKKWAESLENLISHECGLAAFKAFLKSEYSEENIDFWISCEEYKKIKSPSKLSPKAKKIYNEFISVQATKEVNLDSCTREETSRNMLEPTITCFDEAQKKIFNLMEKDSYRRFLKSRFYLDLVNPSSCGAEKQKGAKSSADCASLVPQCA
Numbers stand for hits.

For CNC[C@H](Cc1ccccc1)NC[C@@H](Cc1cccc2ccccc12)NCCc1ccc(C)cc1 the results were RGS4 pot -8.2, MrgX1 PAM inactive, MrgX1 agonist inactive, MrgX1 antag inactive and RGS4 inh inactive.
COc1cccc(Nc2c([N+](=O)[O-])cncc2[N+](=O)[O-])c1 was read as RGS4 pot inactive, MrgX1 PAM inactive, MrgX1 agonist 31, MrgX1 antag inactive and RGS4 inh inactive.
Screening CC(=O)Nc1cccc(NC(=O)CSc2nc(=O)n(CCN3CCOCC3)c3c2CCC3)c1 returned RGS4 pot inactive, MrgX1 PAM inactive, MrgX1 agonist inactive, MrgX1 antag inactive and RGS4 inh inactive.
`CCOc1ccccc1N1CCN(C(=O)c2cc(-c3cc(OC)ccc3OC)nc3ccccc23)CC1` gave RGS4 pot -7.4, MrgX1 PAM inactive, MrgX1 agonist inactive, MrgX1 antag inactive and RGS4 inh inactive.
CCc1ccccc1NC(=O)c1cccc(NC(=O)/C=C/c2ccco2)c1 was read as RGS4 pot inactive, MrgX1 PAM inactive, MrgX1 agonist inactive, MrgX1 antag inactive and RGS4 inh inactive.
`Cc1oc(C)c2c(=O)ccc3c(c12)OC(N)=C(C#N)C3c1ccccc1` (configuration not stated) gave RGS4 pot inactive, MrgX1 PAM inactive, MrgX1 agonist 49, MrgX1 antag inactive and RGS4 inh inactive.
For Cc1ccc(S(=O)(=O)N(CCO)Cc2ccccc2)cc1 the results were RGS4 pot inactive, MrgX1 PAM inactive, MrgX1 agonist inactive, MrgX1 antag inactive and RGS4 inh inactive.
O=C(/C=C/c1ccc(F)cc1)NC(=S)NNC(=O)[C@H]1C[C@@H]1c1ccccc1 was read as RGS4 pot inactive, MrgX1 PAM inactive, MrgX1 agonist 43, MrgX1 antag inactive and RGS4 inh inactive.
`COc1ccc(CNC(=O)CN(Cc2ccccc2)S(=O)(=O)c2ccc(Cl)cc2)cc1` gave RGS4 pot inactive, MrgX1 PAM inactive, MrgX1 agonist inactive, MrgX1 antag -4.9 and RGS4 inh inactive.
`COc1ccc(CCC(=O)N(C)CC(=O)Nc2ccc(N3CCOCC3)cc2)cc1` gave RGS4 pot inactive, MrgX1 PAM 11, MrgX1 agonist inactive, MrgX1 antag inactive and RGS4 inh inactive.
Screening COc1ccc(-c2ccc(=O)n(Cc3cccc(Cl)c3)n2)cc1 returned RGS4 pot inactive, MrgX1 PAM 7.9, MrgX1 agonist inactive, MrgX1 antag inactive and RGS4 inh inactive.
For CC1(C)N=C(N)N=C(N)N1c1ccc(Oc2ccc(Cl)cc2)c(Cl)c1 the results were RGS4 pot -7.53, MrgX1 PAM inactive, MrgX1 agonist inactive, MrgX1 antag inactive and RGS4 inh inactive.
CC(C)Oc1ccc(CSc2ncn[nH]2)cc1 was read as RGS4 pot inactive, MrgX1 PAM inactive, MrgX1 agonist inactive, MrgX1 antag inactive and RGS4 inh inactive.
For CCCSc1cc(NCCOC(C)=O)c([N+](=O)[O-])c2nonc12 the results were RGS4 pot inactive, MrgX1 PAM inactive, MrgX1 agonist inactive, MrgX1 antag inactive and RGS4 inh inactive.
Screening Cc1cccc(C(=O)Oc2ccc(/C=N/NC(=O)c3cc(O)cc(O)c3)cc2)c1 returned RGS4 pot -10, MrgX1 PAM inactive, MrgX1 agonist inactive, MrgX1 antag inactive and RGS4 inh inactive.
Screening Cc1ccc(/C=C2\Oc3c(ccc(O)c3CN3CCN(CCO)CC3)C2=O)cc1 returned RGS4 pot -10, MrgX1 PAM inactive, MrgX1 agonist inactive, MrgX1 antag inactive and RGS4 inh inactive.
`C#CCOCCOCCOCCNc1nc(N2CCN(C(=O)CCCCCCCCCCNC(=O)[C@H]([C@@H](C)CC)n3cc(CCCCN=C(N)N)nn3)CC2)nc(N2CCN(C(=O)CCCCCCCCCCNC(=O)[C@H](CCCCN)n3cc(C[C@@H](C)CC)nn3)CC2)n1` gave MrgX1 PAM inactive, MrgX1 agonist 61 and MrgX1 antag inactive.
COc1cccc(NC(=O)c2cccs2)c1 was read as RGS4 pot inactive, MrgX1 PAM inactive, MrgX1 agonist inactive, MrgX1 antag inactive and RGS4 inh inactive.
`CCOc1ccc(CCNC(=O)c2ccc(CS(=O)Cc3cccc(Cl)c3)o2)cc1` (configuration not stated) gave RGS4 pot -9.4, MrgX1 PAM inactive, MrgX1 agonist inactive, MrgX1 antag inactive and RGS4 inh inactive.
`CCOc1cc(/C=N/NC(=O)C2CC2)ccc1OC(C)C` gave RGS4 pot inactive, MrgX1 PAM inactive, MrgX1 agonist inactive, MrgX1 antag inactive and RGS4 inh inactive.
Screening Cc1c(Br)c([N+](=O)[O-])nn1CCCC(=O)N1CCN(c2ccccc2)CC1 returned RGS4 pot inactive, MrgX1 PAM inactive, MrgX1 agonist inactive, MrgX1 antag inactive and RGS4 inh inactive.
O=C1N/C(=C/c2ccc(N3CCOCC3)o2)C(=O)N1c1ccccc1 was read as MrgX1 PAM inactive, MrgX1 agonist inactive and MrgX1 antag inactive.
Oc1cc(Br)ccc1C=Nc1ccc(N2CCCCC2)cc1 was read as RGS4 pot inactive, MrgX1 PAM inactive, MrgX1 agonist inactive, MrgX1 antag inactive and RGS4 inh inactive.
`CN(C(=S)Oc1ccc(C(=O)Nc2ccccc2)cc1)c1ccccc1` gave RGS4 pot inactive, MrgX1 PAM inactive, MrgX1 agonist inactive, MrgX1 antag inactive and RGS4 inh inactive.
Cc1cccc(C(=O)N(Cc2nc3ccccc3c(=O)[nH]2)C2CCCCC2)c1 was read as RGS4 pot inactive, MrgX1 PAM inactive, MrgX1 agonist inactive, MrgX1 antag inactive and RGS4 inh inactive.
For CC(NCC(=O)Nc1cc(S(=O)(=O)N2CCOCC2)ccc1Cl)c1ccc(Cl)cc1Cl (configuration not stated) the results were RGS4 pot inactive, MrgX1 PAM inactive, MrgX1 agonist inactive, MrgX1 antag -7.3 and RGS4 inh inactive.
`O=C(COC(=O)c1cc([N+](=O)[O-])ccc1N1CCOCC1)Nc1c(Cl)cccc1Cl` gave RGS4 pot inactive, MrgX1 PAM inactive, MrgX1 agonist inactive, MrgX1 antag inactive and RGS4 inh inactive.
CCC(=NCc1ccc(Cl)c(Cl)c1)c1nc(-c2ccco2)oc1O was read as RGS4 pot -7.1, MrgX1 PAM inactive, MrgX1 agonist inactive, MrgX1 antag inactive and RGS4 inh inactive.
Screening O=C(/C=C/c1ccccc1)NNC(=O)c1cccs1 returned RGS4 pot inactive, MrgX1 PAM inactive, MrgX1 agonist inactive, MrgX1 antag inactive and RGS4 inh inactive.
Screening COc1cccc(C(=O)NCCS(=O)(=O)N2CCCCCC2)c1 returned RGS4 pot inactive, MrgX1 PAM inactive, MrgX1 agonist inactive, MrgX1 antag inactive and RGS4 inh inactive.

Compound activity from PubChem BioAssay.
